Where a name gives a salt, the structure may show the parent alone.
Experiments:
K562 = assay: Cytotoxicity against K562 leukemia cell line done for 72 hr at 37 degree C with compound in MTS assay; format: functional, cell-based, Homo sapiens
Outline: (§1)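 Cells (2000–10000) seeded in RPMI-1640 for 24 h, then exponentially growing cells exposed to a range of concentrations (0.001–5 μM) for 72 h at 37 °C, 5% CO2. MTS (2 mg/mL) mixed with PMS (25 μM) added directly; after 3 h at 37 °C formazan absorbance read at 490 nm. IC50 taken from dose-response curves of percent growth versus untreated control.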

SW-620 = assay: Cytotoxicity against SW620 colon cancer cell line done for 72 h at 37 degree C with compound in MTS assay; format: functional, cell-based, Homo sapiens; outline: as §1

| Compound | IC50 (K562; Homo sapiens, K562, 72 h) [nM] | IC50 (SW-620; Homo sapiens, SW-620, 72 h) [nM] | IC50 (K562; k562) [nM] | IC50 (SW-620; sw-620) [nM] |
| --- | --- | --- | --- | --- |
| COc1cccc2c1C(=O)c1c(O)c3c(c(O)c1C2=O)C[C@@](O)(C(C)=O)C[C@@H]3OC1CC(N)C(OC2CC(C)(OC)C(O)C(C)O2)C(C)O1 (stereo partly drawn) | 21 | 11.4 | – | – |
| COc1cccc2c1C(=O)c1c(O)c3c(c(O)c1C2=O)C[C@@](O)(C(C)=O)C[C@@H]3OC1CC(N)C(OC2CC(C)(O)C(O)C(C)O2)C(C)O1 (stereo in doubt; 3) | – | – | 44.3 | 21.7 |
| COc1cccc2c1C(=O)c1c(O)c3c(c(O)c1C2=O)C[C@@](O)(C(C)=O)C[C@@H]3OC1CC(N)C(OC2CC(O)C(O)C(CO)O2)C(C)O1 (stereo partly drawn) | 1380 | > 1000 | – | – |
| COc1cccc2c1C(=O)c1c(O)c3c(c(O)c1C2=O)C[C@@](O)(C(C)=O)C[C@@H]3OC1CC(N)C(OC2CC(C)(O)C(O)C(C)O2)C(C)O1 (stereo in doubt; 4) | – | – | 1530 | > 1000 |
| COc1cccc2c1C(=O)c1c(O)c3c(c(O)c1C2=O)C[C@@](O)(C(C)=O)C[C@@H]3OC1CC(N)C(OC2CC(OC)C(O)C(C)O2)C(C)O1 (stereo in doubt; 2) | – | – | 45.8 | 38.9 |
| COc1cccc2c1C(=O)c1c(O)c3c(c(O)c1C2=O)C[C@@](O)(C(C)=O)C[C@@H]3OC1CC(N)C(OC2OC(C)C(O)C(O)C2O)C(C)O1 (stereo partly drawn) | > 4000 | > 1000 | – | – |
| COc1cccc2c1C(=O)c1c(O)c3c(c(O)c1C2=O)C[C@@](O)(C(C)=O)C[C@@H]3OC1CC(N)C(OC2CC(N=[N+]=[N-])C(O)C(C)O2)C(C)O1 (stereo partly drawn) | 31.3 | 60.3 | – | – |
| COc1cccc2c1C(=O)c1c(O)c3c(c(O)c1C2=O)C[C@@](O)(C(C)=O)C[C@@H]3OC1CC(N)C(OC2CC(OC)C(O)C(C)O2)C(C)O1 (stereo in doubt; 1) | 39.5 | – | – | 18.2 |
| COc1cccc2c1C(=O)c1c(O)c3c(c(O)c1C2=O)C[C@@](O)(C(C)=O)C[C@@H]3O[C@H]1C[C@H](N)[C@H](O)[C@H](C)O1 [DAUNORUBICIN HYDROCHLORIDE] | 15.6 | 8.6 | – | – |

From ChEMBL document CHEMBL1145165, “Syntheses and biological activities of disaccharide daunorubicins” (J Med Chem, 2005)
